Sampled rows, rich in hits. Any-hit rate of the full collection: about 4.1%.
hERG protect: hERG (human) protection from proarrhythmic block; Q12809; CHO-hERG, FluxOR thallium flux, dofetilide IC70 present; activation (rescue from dofetilide block), less the hit threshold, % at 10 µM; 0.51% of 310,000 active; AID 1511;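 active means activation above the mean of controls blocked by dofetilide plus 5 SD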;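 further: thallium influx through hERG after potassium depolarization seen as dye fluorescence rise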
KCNQ1 inh: blocks the human KCNQ1 potassium channel | AID 2642 | CHO-K1 KCNQ1, FluxOR thallium flux fluorescence; hits give high values | B-score at 10 µM | P51787 | 1.3% of 310,000 active;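 active means compounds whose thallium flux B-score, printed positive for inhibition, exceeds three library SD while starting fluorescence stays within three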;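 further: channel opened by potassium depolarization with thallium stimulus after 20 min compound exposure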
Cl transport mod: modulates chloride dependent transport by human KCC2 | KCC2 cells, thallium flux FluoZin-2 fluorescence | B-score of Tl+ flux slope (higher = more flux/activation; lower = inhibition) at 10 µM | 2.2% of 190,000 active | AID 1456;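 active means thallium flux slope and its plate-corrected score both differing from the plate sample mean at a set confidence after two filtering rounds, in either direction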;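 further: slope of fluorescence scaled to starting intensity during 10 to 20 s after thallium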
KCNK3 block: human KCNK3 channel inhibition, primary screen; CHO-KCNK3 thallium flux, FluxOR fluorescence; hits give low values; O14649; B-score at 10 µM; 0.84% of 340,000 active;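 active means B-score under library mean minus 4 SD, starting fluorescence ratio at most library mean plus 5 SD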;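 further: more negative B-score means stronger inhibition of thallium flux through KCNK3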
Target sequence (O14649 whole entry, looked up): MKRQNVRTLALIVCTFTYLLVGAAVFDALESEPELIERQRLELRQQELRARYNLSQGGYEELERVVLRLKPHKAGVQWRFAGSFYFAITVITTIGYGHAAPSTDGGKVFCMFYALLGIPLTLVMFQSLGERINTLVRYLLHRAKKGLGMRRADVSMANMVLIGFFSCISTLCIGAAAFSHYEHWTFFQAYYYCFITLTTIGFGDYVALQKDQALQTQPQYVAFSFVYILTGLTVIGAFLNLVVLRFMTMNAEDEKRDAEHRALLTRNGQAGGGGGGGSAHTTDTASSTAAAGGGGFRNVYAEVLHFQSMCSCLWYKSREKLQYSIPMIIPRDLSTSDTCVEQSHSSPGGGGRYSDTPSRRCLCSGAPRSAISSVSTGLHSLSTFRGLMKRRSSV
KCNQ1 pot: potentiates or activates the human KCNQ1 potassium channel. P51787. CHO-K1 KCNQ1, thallium flux FluxOR fluorescence; hits give high values. B-score at 10 µM. 0.35% of 310,000 active;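 active means fluorescence ratio B-score, a plate-corrected score, at least three library SD, with initial intensity B-score within 5 SD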
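assay system = KCNQ1-transfected CHO-K1 cells | medium = assay buffer with matched DMSO | probe or stimulus = depolarizing K+/Tl+ stimulus, K2SO4 and Tl2SO4 each 12.5 mM in 5x stock | dosing = single dose | incubation = dye 90 min, compound 20 min, room temperature | detection = kinetic FluxOR fluorescence, 10 s baseline plus 110 s post-stimulus | evaluation = ratio B score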
KCNK9 block: human KCNK9 channel inhibition; Q9NPC2; HEK293 KCNK9, FluxOR thallium flux fluorescence; hits give low values; B-score at 10 µM; 1.2% of 310,000 active;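 active means ratio B-score over 3 SD below the library mean, with starting fluorescence within 5 SD of its mean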;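 further: negative B-score means less thallium flux so channel inhibition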
* marks the source's active call; other numbers are inactive results; i = inactive; . = no result shown.

SMILES | hERG protect | KCNQ1 inh | Cl transport mod | KCNK3 block | KCNQ1 pot | KCNK9 block
O=C(/C=C/c1ccc(F)cc1)NCCCn1ccnc1 | -4 | i | . | i | i | i
O=[N+]([O-])c1ccc2c(c1)C(=NO)c1cc(Cl)c(Cl)cc1-2 | . | . | . | i | . | .
CC(=O)c1c(C)[nH]c(C(=O)C(C)Sc2nnc(NC3CC3)s2)c1C (centres undefined) | . | . | . | i | . | .
CCC(Sc1nnc(-c2ccco2)n1C)C(=O)Nc1nnc(C)s1 (centres undefined) | -8 | i | . | i | i | i
CC1(C)Cc2c(C#N)c(NCc3ccco3)nc(-c3ccco3)c2CO1 | -10 | i | 0.2 | i | i | i
COc1ccc2[nH]c3c(c2c1)CCN1C(=O)C(CC(=O)NCCCn2ccnc2)C[C@H](C(=O)N(C(C)C)C(C)C)[C@@]31C (some centres undefined) | . | . | . | i | . | .
O=C(Nc1cccc(C(F)(F)F)c1)C(SCCO)c1ccccc1 (centres undefined) | -11 | i | -0.77 | i | i | -7.4*
CCC(C)c1ccccc1NC(=O)c1[nH]c(C)c(C(C)=O)c1C (centres undefined) | 5.8* | i | . | i | i | i
CCCCCN(C(=O)CCC(=O)OCc1ccc(C(C)(C)C)cc1)c1c(N)n(CCCC)c(=O)[nH]c1=O | -8 | i | . | i | i | i
O=C1c2[nH]nc(-c3ccccc3O)c2C(c2ccc(F)cc2)N1Cc1ccco1 (centres undefined) | -21 | 6* | . | i | i | i
COc1cccc(NS(=O)(=O)NC(=O)c2cn(C)c3ccccc23)c1 | -5 | i | . | i | i | i
CCN1C(=O)C(CC(=O)Nc2ccc(F)cc2)N(CCCN2CCN(c3ccc(F)cc3)CC2)C1=S (centres undefined) | -27 | 13* | -0.12 | i | i | i
Cc1cccc(NC(=O)c2ccc(Cl)c(S(=O)(=O)N3CCc4ccccc43)c2)n1 | . | . | . | -11* | . | .
Cc1cccc(NC2CCCCC2NS(=O)(=O)c2ccccc2)c1 (centres undefined) | -10 | i | . | i | i | i
Cc1ccc(NC(=O)c2cccs2)cc1S(=O)(=O)Nc1cccc(Cl)c1 | -9 | i | -0.028 | i | i | -7.8*
Fc1cccc2sc(Nc3nc4cc5c(cc4s3)OCCO5)nc12 | 18* | i | 11* | i | i | i
O=C(CSc1ccc(-c2ccccc2)nn1)N1CCCCC1 | 40* | i | -0.32 | i | i | i
O=[N+]([O-])c1ccc(NC(=S)N2CCc3ccccc32)cc1 | -10 | 9* | . | i | i | i
CCCCCCNC(=O)C(C#N)c1nc2ccccc2nc1N1CCOCC1 (centres undefined) | -2 | 7* | . | i | i | -6.8*
COC(=O)c1ccccc1NC(=O)c1ccccc1OC | -9 | i | . | i | i | i
Cn1c(Cn2c3ccccc3c3ccccc32)n[nH]c1=S | -10 | i | . | i | i | i
Nc1c(S(=O)(=O)c2ccccc2)c2nc3ccccc3nc2n1Cc1ccco1 | -14 | i | . | i | i | i
Cn1nc(C#N)c(=O)[nH]c1=O | . | . | . | i | . | .
CCN(CC)CCOC(=O)c1ccc(NC(=O)CCCN2C(=O)/C(=C/c3cccs3)SC2=S)cc1 | -10 | i | . | i | i | i
Cc1cccc(C)c1NC(=O)CN1C(=O)COc2ccccc21 | -6 | i | . | i | i | i
COc1cccc(CNC(=O)COC(=O)c2cc([N+](=O)[O-])ccc2N2CCCC2)c1 | . | . | . | i | . | .
O=C(CC(=O)c1ccccc1O)c1cccc(F)c1 | 0 | i | . | i | 37* | i
CCCN(CCC)S(=O)(=O)c1ccc(C(=O)OCCN2C(=O)c3cccc4c(N5CCOCC5)ccc(c34)C2=O)cc1 | -18 | 10* | i | i | i | i
COC(=O)C(CC(C)C)NC(=O)c1ccc([N+](=O)[O-])c(C)c1 (centres undefined) | 4.6* | i | 0.84 | i | i | i
CCC(C)(C)NC(=O)C(c1cccc(OC)c1)N(C(=O)c1ccn[nH]1)c1cccc(OC)c1 (centres undefined) | -14 | 8* | . | i | i | i
